The text below walks through data of ChEMBL document CHEMBL4433210, “Synthesis and Evaluation of Bifunctional Aminothiazoles as Antiretrovirals Targeting the HIV-1 Nucleocapsid Protein” (ACS Med Chem Lett, 2019).

The structures appear in SMILES notation. Activity calls are given as the source filed them. Bounds are passed on as bounds.

Data set [1] deals with Human immunodeficiency virus 1. The data set can be described thus: Antiviral activity against wild-type HIV1 NL4-3 infected in human TZM-bl cells infected with supernatants from virus-infected human HeLa P4.R5MAGI cells treated with compound for 72 hrs assessed as reduction in viral replication after 48 hrs by bright Glo-luciferase reporter gene assay. In kind it is functional, organism-based. Conditions: Human immunodeficiency virus 1, NL4-3. In general terms: Reporter assays use an easily measured gene product as a stand-in for the process of interest.

Data set [2] can be described thus: Inhibition of synthesized Nucleocapsid protein (11 to 55 residues) assessed as reduction in NC-induced cTAR DNA destabilization pre-treated with cTAR and Nucleocapsid (11-55) for 15 mins followed by compound addition at 10 uM by spectroflurometry relative to control. Summed up: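 NC chaperone inhibition assay: fluorescence monitoring of NC-induced destabilization of cTAR DNA labelled with Alexa488 at the 5′ end and Dabcyl quencher at the 3′ end. Compound is tested at 10 μM.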

For data set [3], the system named is Human immunodeficiency virus 1. As to the kind of experiment: Antiviral activity against wild-type HIV1 NL4-3 infected infected in human MT2 cells assessed as reduction in HIV1 extracellular genomic RNA level at 1 uM and measured after 30 hrs post infection by TaqMan probe based RT-PCR analysis. The data set is classed as functional, organism-based. Summed up:
(§1)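 MT-2 cells were infected with NL4-3 at MOI 0.1 and incubated with test or reference agents at 20, 5 or 1 μM. Real-time PCR measured integrated HIV-1 DNA and intracellular and extracellular genomic HIV-1 RNA at 30 h post-infection. Levels are expressed as a percentage of the no-drug control culture.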
In general terms: Real-time PCR tracks product formation cycle by cycle.

The subject of data set [4] is Human immunodeficiency virus 1. As to the kind of experiment: Antiviral activity against wild-type HIV1 NL4-3 infected infected in human MT2 cells assessed as reduction in HIV1 intracellular genomic RNA level at 1 uM and measured after 30 hrs post infection by TaqMan probe based RT-PCR analysis. In kind it is functional, organism-based. Summed up: as §1
Data set [5] has as its system Human immunodeficiency virus 1. As to the kind of experiment: Antiviral activity against wild type HIV1 NL4-3 infected in human TZM-bl cells assessed as reduction in viral replication after 48 hrs by bright Glo-luciferase reporter gene assay based BiCycle assay. The data set is classed as functional, organism-based. The note with it: Human immunodeficiency virus 1, NL4-3, TZM-bl. Put shortly: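 BiCycle format: MT-2 cells infected with wild-type NL4-3 in the presence of compound dilutions. Virus produced in this first round was then quantified by infecting TZM-bl cells. IC50 was derived from the dose-response data.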

Data set [6] has as its system Human immunodeficiency virus 1. As to the kind of experiment: Antiviral activity against wild-type HIV1 NL4-3 infected infected in human MT2 cells assessed as reduction in HIV1 extracellular genomic RNA level at 20 uM and measured after 30 hrs post infection by TaqMan probe based RT-PCR analysis. In kind it is functional, organism-based. Summed up:
as §1

For data set [7], the system named is Human immunodeficiency virus 1. The data set can be described thus: Antiviral activity against HIV1 7400 harboring nucleoside reverse transcriptase M41L/D67N/M184V/L210W/T215Y mutant infected in human TZM-bl cells infected with supernatants from virus-infected human MT2 cells treated with compound for 72 hrs assessed as reduction in viral replication after 48 hrs by bright Glo-luciferase reporter gene assay. The data set is classed as functional, organism-based. The note with it: Human immunodeficiency virus 1, 7400. Summed up: (§2)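 BiCycle assay: MT-2 cells infected with a drug-resistant HIV-1 strain in the presence of compound dilutions. Virus produced in this first round is then measured by infecting TZM-bl cells. The readout is IC50.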

Data set [8] deals with Human immunodeficiency virus 1. As to the kind of experiment: Selectivity ratio of IC50 for HIV1 7400 harboring nucleoside reverse transcriptase M41L/D67N/M184V/L210W/T215Y mutant infected in human MT2 cells to IC50 for HIV1 NL4-3 infected in human MT2 cells. The data set is classed as functional. Summed up:
(§3)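 Fold change is the IC50 against the resistant strain divided by the IC50 against the wild-type NL4–3 reference. Both IC50 values come from the BiCycle assay (MT-2 infection, then TZM-bl readout of progeny virus).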

Data set [9] deals with Human immunodeficiency virus 1. The data set can be described thus: Antiviral activity against wild-type HIV1 NL4-3 infected infected in human MT2 cells assessed as reduction in HIV1 intracellular genomic RNA level at 20 uM and measured after 30 hrs post infection by TaqMan probe based RT-PCR analysis. The data set is classed as functional, organism-based. Put shortly: as §1

For data set [10], the system named is Human immunodeficiency virus 1. The data set can be described thus: Antiviral activity against HIV1 11845 harboring integrase 140S/148H double mutant infected in human TZM-bl cells infected with supernatants from virus-infected human MT2 cells treated with compound for 72 hrs assessed as reduction in viral replication after 48 hrs by bright Glo-luciferase reporter gene assay. Conditions: Human immunodeficiency virus 1, 11845. The data set is classed as functional, organism-based. Put shortly: as §2

The subject of data set [11] is Human immunodeficiency virus 1. As to the kind of experiment: Antiviral activity against HIV1 7401 harboring nucleoside reverse transcriptase M41L/E44D/D67N/T69D/M184V/L210W/T215Y mutant infected in human TZM-bl cells infected with supernatants from virus-infected human MT2 cells treated with compound for 72 hrs assessed as reduction in viral replication after 48 hrs by bright Glo-luciferase reporter gene assay. The data set is classed as functional, organism-based. Conditions: Human immunodeficiency virus 1, 7401. Summed up:
as §2

For data set [12], the system named is Human immunodeficiency virus 1. The data set can be described thus: Antiviral activity against HIV1 11808 harboring protease L10F/K20T/V32I/L33F/I54V/G73S/I84V/L89V/L90M mutant infected in human TZM-bl cells infected with supernatants from virus-infected human MT2 cells treated with compound for 72 hrs assessed as reduction in viral replication after 48 hrs by bright Glo-luciferase reporter gene assay. The note with it: Human immunodeficiency virus 1, 11808. The data set is classed as functional, organism-based. Put shortly:
as §2

The test system of data set [13] is Human immunodeficiency virus 1. As to the kind of experiment: Antiviral activity against HIV1 12465 harboring protease M46I/I54V/Q58E/T74P/V82L/L90M mutant infected in human TZM-bl cells infected with supernatants from virus-infected human MT2 cells treated with compound for 72 hrs assessed as reduction in viral replication after 48 hrs by bright Glo-luciferase reporter gene assay. In kind it is functional, organism-based. Conditions: Human immunodeficiency virus 1, 12465. Put shortly: as §2

Data set [14] concerns Human immunodeficiency virus 1. The data set can be described thus: Selectivity ratio of IC50 for HIV1 11808 harboring protease L10F/K20T/V32I/L33F/I54V/G73S/I84V/L89V/L90M mutant infected in human MT2 cells to IC50 for HIV1 NL4-3 infected in human MT2 cells. In kind it is functional. Put shortly: as §3
The test system of data set [15] is Human immunodeficiency virus 1. The data set can be described thus: Selectivity ratio of IC50 for HIV1 7401 harboring nucleoside reverse transcriptase M41L/E44D/D67N/T69D/M184V/L210W/T215Y mutant infected in human MT2 cells to IC50 for HIV1 NL4-3 infected in human MT2 cells. The data set is classed as functional. Summed up: as §3
Data set [16] concerns Human immunodeficiency virus 1. As to the kind of experiment: Selectivity ratio of IC50 for HIV1 12465 harboring protease M46I/I54V/Q58E/T74P/V82L/L90M mutant infected in human MT2 cells to IC50 for HIV1 NL4-3 infected in human MT2 cells. The data set is classed as functional. Put shortly: as §3
Data set [17] concerns Human immunodeficiency virus 1. As to the kind of experiment: Selectivity ratio of IC50 for HIV1 11845 harboring integrase 140S/148H double mutant mutant infected in human MT2 cells to IC50 for HIV1 NL4-3 infected in human MT2 cells. The data set is classed as functional. Summed up:
as §3

For data set [18], the system named is Human immunodeficiency virus 1. As to the kind of experiment: Selectivity ratio of IC50 for HIV1 12231 harboring non-nucleoside reverse transcriptase 103N/179F/181C mutant infected in human MT2 cells to IC50 for HIV1 NL4-3 infected in human MT2 cells. In kind it is functional. Put shortly:
as §3

The subject of data set [19] is Human immunodeficiency virus 1. The data set can be described thus: Antiviral activity against wild-type HIV1 NL4-3 infected infected in human MT2 cells assessed as reduction in intracellular RNA at 20 uM and measured after 30 hrs post infection by Alu-LTR PCR protocol based method. In kind it is functional, organism-based. Summed up: as §1
A short description of data set [20]: Selectivity index, ratio of TD50 for cytotoxicity aginst human PBMC cells to IC50 for antiviral activity against wild type HIV1 NL4-3 infected in human TZM-bl cells assessed as reduction in viral replication after 48 hrs by bright Glo-luciferase reporter gene assay based BiCycle assay. In kind it is toxicity, cell-based. Conditions: read-out: Selectivity Index. Put shortly:
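SI calculated as TD50 from the PBMC MTS assay divided by IC50 from the BiCycle antiviral assay (MT-2 infection followed by TZM-bl read-out).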

In data set [21] the test system is Human immunodeficiency virus 1. The data set can be described thus: Antiviral activity against HIV1 12231 harboring non-nucleoside reverse transcriptase 103N/179F/181C mutant infected in human TZM-bl cells infected with supernatants from virus-infected human MT2 cells treated with compound for 72 hrs assessed as reduction in viral replication after 48 hrs by bright Glo-luciferase reporter gene assay. The data set is classed as functional, organism-based. The note with it: Human immunodeficiency virus 1, 12231. Summed up: as §2

Data set [22] is described as follows: Cytotoxicity against human PBMC cells assessed as reduction in cell viability after 7 days by MTS assay. The data set is classed as cell-based. Conditions: read-out: TD50. Summed up: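 Cytotoxicity in peripheral blood mononuclear cells by MTS assay, giving TD50. Only compounds that met the BiCycle IC50 ≤ 5 μM criterion and were positive in the NC inhibition assay were tested.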

For data set [23], the system named is Human immunodeficiency virus 1. The data set can be described thus: Antiviral activity against HIV1 12229 harboring non-nucleoside reverse transcriptase L100I/K103N/H221Y mutant infected in human TZM-bl cells infected with supernatants from virus-infected human MT2 cells treated with compound for 72 hrs assessed as reduction in viral replication after 48 hrs by bright Glo-luciferase reporter gene assay. The data set is classed as functional, organism-based. Conditions: Human immunodeficiency virus 1, 12229. Summed up:
as §2

Data set [24] deals with Human immunodeficiency virus 1. The data set can be described thus: Selectivity ratio of IC50 for HIV1 12229 harboring non-nucleoside reverse transcriptase L100I/K103N/H221Y mutant infected in human MT2 cells to IC50 for HIV1 NL4-3 infected in human MT2 cells. The data set is classed as functional. Put shortly: as §3
In data set [25] the test system is Human immunodeficiency virus 1. The data set can be described thus: Antiviral activity against wild-type HIV1 NL4-3 infected in human TZM-bl cells treated with compound assessed as reduction in viral replication after 48 hrs by bright Glo-luciferase reporter gene assay based monocycle assay. Conditions: Human immunodeficiency virus 1, NL4-3.
The subject of data set [26] is Human immunodeficiency virus 1. The data set can be described thus: Antiviral activity against wild-type HIV1 NL4-3 infected infected in human MT2 cells assessed as reduction in HIV1 integrated DNA at 20 uM and measured after 30 hrs post infection by Alu-LTR PCR protocol based method. In kind it is functional, organism-based. Put shortly:
as §1

The subject of data set [27] is Human immunodeficiency virus 1. The data set can be described thus: Antiviral activity against wild-type HIV1 NL4-3 infected infected in human MT2 cells assessed as reduction in extracellular RNA at 20 uM and measured after 30 hrs post infection by Alu-LTR PCR protocol based method. The data set is classed as functional, organism-based. Put shortly:
as §1

By IC50 is commonly meant the concentration that inhibits the measured activity by half. As a reminder, the inhibition is the drop in the measured response relative to a control, in per cent. Regarding `Nc1nc(-c2ccccc2OCc2ccc(C(=O)O)cc2)cs1`, in [1], the IC50 amounted to 95000 nM. The inhibition in [2] turned out to be 6%.

Regarding `Cc1cc(/C=C/C#N)cc(C)c1Nc1ccnc(Nc2ccc(C#N)cc2)n1`, the result in data set [3] and in data set [4] was Active.

On to `Nc1nc(-c2ccc(OCc3cccc(C(=O)NCCNC(=O)c4ccc(COc5ccc(Cl)cc5-c5csc(N)n5)cc4)c3)cc2)cs1.O=C(O)C(F)(F)F.O=C(O)C(F)(F)F`, for which the half-maximal inhibitory concentration (IC50) was found to be 800 nM in data set [5]; 700 nM in data set [7]; 2200 nM in data set [10]; 1400 nM in [11]; 600 nM in data set [12]; 1600 nM in [13]. In addition, the half-inhibitory concentration (IC50) in data set [21] is 6000 nM; in data set [23], 1000 nM; in data set [25] it was more than 50000 nM. The outcome in data set [6], in data set [9], in data set [19] and in [26] was inactive. Further, the “Ratio IC50” value stood at 0.9 in data set [8]; 0.7 in [14]; 1.8 in data set [15]; 2 in data set [16]; 2.7 in data set [17]; 7.5 in [18]. In addition, the “Ratio IC50” value in data set [24] came to 1.2. The inhibition in data set [2] came out at 20%. Further, the selectivity ratio at 48 h in [20] was more than 63. In addition, the CC50 at 168 h in data set [22] is more than 50000 nM. The outcome in data set [27] was Active.
